# UPR CHOP act = activators of apoptotic CHOP UPR arm, primary screen, cell-based, CHO-CHOP luciferase reporter, luminescence, uHTS | UPR activation; percent of tunicamycin response over DMSO baseline | activation, % at 10 µM | 330,000 tested, 0.34% active | AID 449763, 2010;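 active means at 10 µM dose, activation of 40% or more, normalized to positive control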;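 further: 100% = tunicamycin at 10 µg/mL and 0% = DMSO alone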
#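 System: CHO CHOP reporter cells. Amount: 500 cells per well. Buffer or medium: F12 medium, 10% FBS. Compound dosing: one dose, 10 µM in 0.5% DMSO. Incubation: 6 h compound exposure at 37 °C after overnight seeding. Technique: Steady-Glo luciferase luminescence. Benchmarks: tunicamycin and DMSO controls.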
# UPR XBP1 act = activators of adaptive XBP1 UPR arm, primary screen, cell-based, CHO-XBP1 luciferase reporter, luminescence, uHTS; AID 463104, 2010; activation, % at 20 µM; IRE1-XBP1 UPR activation; percent of tunicamycin response, DMSO as zero; 330,000 tested, 0.33% active;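 active means versus positive control, 20 µM dose yields 30% or more activation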;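 further: 100% = tunicamycin at 10 µg/mL and 0% = DMSO only wells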
#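 Material: CHO cell line with stable XBP1 luciferase reporter; buffer or medium: F12 medium containing 10% fetal bovine serum; compound: single point, 20 µM final compound, 1% DMSO; incubation: 6 h treatment, 37 °C; measured by: glow luminescence from Steady-Glo reagent; evaluation: activation, % of tunicamycin; control set: tunicamycin high, DMSO low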
# Dynein transport = inhibitors of GR-EGFP nuclear translocation, primary screen, dynein cargo transport inhibitor project, imaging, high-content, 3617.4 mouse cells | test concentration mostly 20 µM; stimulated with dexamethasone, 1 µM; active compounds read low | z-score, hits read low | 220,000 tested, 0.47% active;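 active means plate z-score of nuclear minus cytoplasmic receptor signal below a set negative limit, without overly bright fluorescence or cell loss, cut at about -3.5 in these data, passing the limit was not always enough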;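 further: z-score of nuclear minus cytoplasmic ring GR-EGFP intensity difference per well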
#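 Schedule: 48 h induction, then 1 h compound, then 30 min agonist, 37 °C. Buffer or medium: tetracycline-free induction medium containing charcoal-stripped FBS. Reagent: 1.0 µM final dexamethasone stimulus. Evaluation: nuclear versus cytoplasmic GR-EGFP signal, averaged per well. Signal: high-content fluorescence imaging after fixation.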
# Mdm2 ligase inh = MDM2-luciferase reporter signal enhancers, primary screen, MDM2 E3 ligase inhibitor project, cell-based, luminescence, 1536-well. E3 ubiquitin-protein ligase Mdm2 (Homo sapiens), Q00987. cell-based MDM2 ubiquitination luciferase reporter, 2 h; 0 = plate control, 100 = twice control, blank-subtracted. signal enhancement, % at 5 µM. 210,000 tested, 0.11% active. AID 1230, 2008;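 active means signal enhancement of 30% or more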;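 further: luminescence tracks abundance of the self-degrading MDM2-luciferase fusion protein; higher signal means inhibition of MDM2 E3 ligase activity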
#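 Assay system: mammalian cells stably expressing self-ubiquitinating, self-degrading MDM2 E3–luciferase fusion. Quantity: 2000 cells in each well. Medium: DMEM culture medium. Compound dosing: single-point 5 µM. Timing: cell settling 4 h, compound treatment 2 h, both 37 °C. Technique: luciferase luminescence. Read-out basis: percent signal gain over controls, blank-subtracted. Benchmarks: plate controls and plate blanks.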
# Beta2AR agonist = beta2AR agonists driving receptor internalization, primary screen, cell-based, FAP fluorogen, flow cytometry; response, % (concentration not given with the values); 340,000 tested, 0.43% active; Beta-2 adrenergic receptor (Homo sapiens), P07550; Am2.2-beta2AR cells;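 active means response above a set limit, near 3 SD of response in nonfluorescent compounds, cut at about 42% in these data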
# Target sequence (P07550 whole entry, looked up): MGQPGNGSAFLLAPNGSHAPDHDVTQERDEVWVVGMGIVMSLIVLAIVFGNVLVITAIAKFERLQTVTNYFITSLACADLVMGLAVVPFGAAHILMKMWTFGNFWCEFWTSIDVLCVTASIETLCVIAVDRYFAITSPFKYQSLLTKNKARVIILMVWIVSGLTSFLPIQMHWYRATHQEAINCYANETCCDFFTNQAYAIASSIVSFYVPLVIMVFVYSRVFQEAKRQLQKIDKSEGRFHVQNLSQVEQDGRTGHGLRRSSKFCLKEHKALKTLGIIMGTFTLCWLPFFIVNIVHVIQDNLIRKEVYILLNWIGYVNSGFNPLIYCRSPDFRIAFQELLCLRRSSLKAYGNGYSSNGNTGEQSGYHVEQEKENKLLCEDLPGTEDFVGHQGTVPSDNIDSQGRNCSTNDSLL
# Mdm2-MdmX inh = inhibitors of human Mdm2-MdmX association, primary screen, cell-based, luminescence, split luciferase, SaOS-2, uHTS | SaOS-2 split-luciferase Mdm2/MdmX complementation | inhibition, % at 8 µM | 330,000 tested, 3% active;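 active means inhibition of at least 50% at 8 µM in the primary screen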
# Mdm2 MdmX conf = Mdm2-MdmX complex disruptors, retested hits, confirmation, luminescence, single concentration; 10,000 tested, 55% active; shares compounds with Mdm2-MdmX inh; Mdm2-MdmX binding, luminescent assay; inhibition, % at 8 µM; AID 489028, 2010; in the data active means inhibition above about 40%
# FLuc counter = full-length luciferase signal inhibition, confirmation, counter-screen for Mdm2/MdmX interaction inhibitor project, cell-based, single concentration, SaOS-2; inhibition, % at 8 µM; SaOS-2 full-length luciferase counterscreen, luminescence; shares compounds with Mdm2-MdmX inh; 6,200 tested, 77% active;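 active means mean inhibition at 8 µM reaching about 37%, which flags the compound as non-specific, limit read from the data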;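 further: p53-null SaOS-2 cells with luciferase driven by a doxycycline-inducible promoter; compound on cells about two nights before reading with doxycycline added after day one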
# Starred values were filed as active, the others as inactive; . = no result given. A selection: hits, their analogues and other compounds. The true share with any hit is near 3.7%.
SMILES,UPR CHOP act,UPR XBP1 act,Dynein transport,Mdm2 ligase inh,Beta2AR agonist,Mdm2-MdmX inh,Mdm2 MdmX conf,others
COc1ccc(CNC(=O)CN2CCC(NC(=O)c3ccccc3C)CC2)cc1,0,0,.,.,5,12,.,
O=C(NN=Cc1cc(Cl)ccc1[N+](=O)[O-])c1ccco1,.,.,.,.,-22,.,.,
C=CCNc1oc(-c2ccc(Cl)cc2)nc1C#N,5,0,.,.,5,50*,5,
CS(=O)(=O)N1CCN(c2ccc(NC(=O)c3ccc([N+](=O)[O-])o3)cc2)CC1,.,.,-1.3,-10,11,.,.,
CCN1CCCC1CNC(=O)c1cc(COc2ccc(C)c(C)c2)on1 (stereo unspecified),4,1,.,.,4,-11,.,
Cc1cccc(OCCOC(=O)CN2C(=O)NC3(CCCC3)C2=O)c1,-1,-2,.,.,1,25,.,
CCN(CC)C(=O)c1sc(NC(=O)C(Sc2ccccc2)c2ccccc2)c(C(=O)OC(C)C)c1C (stereo unspecified),2,1,-0.56,-9,-1,58*,1,
CCOc1ccc(N(Cc2cc3ccc(C)cc3[nH]c2=O)S(=O)(=O)c2ccccc2)cc1,0,3,.,.,-12,59*,58*,FLuc counter=55*
CC(=O)NC1=NN(C(C)=O)C(C)(c2cccs2)S1 (stereo unspecified),-1,-2,-0.83,-11,-2,55*,42*,FLuc counter=52*
COc1cc(/C=N/NC(=O)Nc2cccc3nsnc23)cc(OC)c1OC,.,.,2.2,-19,4,.,.,
COc1cc(-c2noc(C)c2/C=C/c2ccc(N)cc2)cc(OC)c1OC,1,16,.,.,38,84*,86*,FLuc counter=108*
COc1cc2c(cc1OC)CN(C1CCC(C)CC1)CC2 (stereo unspecified),0,-2,.,.,-1,-45,.,
O=C(O)c1c2c(nc3ccccc13)/C(=C/c1ccc(O)cc1)CC2,-5,-7,-0.22,-60,-3,62*,60*,FLuc counter=106*
Cc1ccc(C(=O)Nc2sc3c(c2C(=O)O)CCC(C)C3)o1 (stereo unspecified),14,6,.,.,2,29,.,
CC(C)(C)C(=O)O/N=C(\N)Cc1ccc(-c2csnn2)cc1,-1,2,0.4,-3,-12,77*,18,
Cc1ncc(CO)c2c1Oc1nc(-c3ccccc3)nc(SCC(=O)Nc3cccc(O)c3)c1C2,1,4,.,.,5,51*,-2,
CCOC(=O)[C@H]1[C@H]2COc3cc(OC)ccc3[C@@H]2N2C(=O)N(c3ccc(Cl)cc3)C(=O)[C@@]12C,-1,-1,.,.,7,1,.,
COc1ccc(CC(=O)n2[nH]c(=O)c3ccccc3c2=O)cc1OC,2,1,-0.23,-1,13,-7,.,
COc1ccc(N2CCN(C(=O)COC(=O)c3cccc(S(=O)(=O)Nc4cccc(C)c4)c3)CC2)cc1,0,-6,.,.,5,29,.,
Cn1c(=O)[nH]c(=O)c2c1nc(CN1CCN(c3cccc(Cl)c3)CC1)n2Cc1ccccc1Cl,-1,7,0.56,-1,8,73*,51*,FLuc counter=59*
COCCn1c(C)cc(C(=O)CSc2nnc3ccccn23)c1C,-9,-8,-1.4,-76,-1,54*,62*,FLuc counter=113*
O=C(CCn1c(=O)oc2cc(Cl)ccc21)Nc1ccc(N2CCOCC2)cc1,-1,2,.,.,-10,-1,.,
COc1ccc(Oc2nc(-c3ccncc3)nc3ccccc23)cc1,-1,5,0.37,-6,3,35,.,
CCCCCCCCn1ccc(=N)cc1,16,1,-0.76,-41,7,55*,61*,FLuc counter=48*
C[C@H](CO)N1C[C@H](C)[C@@H](CN(C)S(=O)(=O)c2cccs2)Oc2ccc(NC(=O)Nc3ccc(C(F)(F)F)cc3)cc2C1=O,3,-1,.,.,3,68*,-2,
SMILES,UPR CHOP act,UPR XBP1 act,Dynein transport,Mdm2 ligase inh,Beta2AR agonist,Mdm2-MdmX inh,Mdm2 MdmX conf,others
C=CCN1C(=O)C(O)(CC(=O)c2ccco2)c2cc(Br)ccc21 (stereo unspecified),-2,-2,-0.25,-11,5,59*,35,
CCn1c2ccccc2c2cc(/C=N/n3c(C)nnc3C)ccc21,-1,3,-1.1,7,0,60*,-7,
COc1ccccc1-n1cc(-c2ccccc2)c2c(=S)nc[nH]c21,0,-5,.,.,1,35,.,
CC(C)CCC1(CCO)C(=O)N=C(N)NC1=O (stereo unspecified),.,.,.,.,-2,.,.,
N#CCCN(C(=S)Nc1ccc(S(=O)(=O)N2CCOCC2)cc1)c1ccccc1F,-1,-1,.,.,5,-10,.,
COc1ccccc1-c1sc2ccccc2c1-c1ccc(OCCN2CCOCC2)cc1,2,-1,.,.,5,34,.,
CCCNC(=O)Cn1cnc2sc(C(=O)N3CCN(Cc4ccc5c(c4)OCO5)CC3)c(C)c2c1=O,0,1,-0.44,-6,3,21,.,
O=C(N/N=C/c1ccc(Cl)cc1)c1cc(-c2cccnc2)nc2ccccc12,0,7,-0.38,-11,15,39,.,
COc1ccc(/C=N/N=C/c2ccc(OC)c(OC)c2)cc1OC,0,2,-0.56,-10,3,2,.,
COc1cccc(C(=O)Nc2ncc3c(n2)CC(c2ccc(OC)cc2OC)CC3=O)c1 (stereo unspecified),-2,7,0.16,-3,-3,59*,51*,FLuc counter=57*
COc1ccc(Nc2ncccc2C(=O)NCc2ccccc2)cc1,-2,0,0.18,-3,-1,-13,.,
COc1cccc(NC(=S)N(CCCN2CCCC2)Cc2cccn2Cc2ccc(Cl)cc2)c1,1,0,2.6,-24,8,56*,23,
NC(=O)C1CN(C(=O)c2nn(Cc3ccccc3)c(=O)c3ccccc23)c2ccccc2O1 (stereo unspecified),0,-2,.,.,-3,-1,.,
COc1ccc(C2C3=C(CC(C)(C)CC3=O)Nc3cc4c(cc32)OCO4)cc1 (stereo unspecified),1,-1,0.3,-6,-2,5,.,

# From PubChem BioAssay
